MIC and IC50 data for eight compounds are collected here from ChEMBL document CHEMBL1124223, “1-Substituted 7-[3-[(ethylamino)methyl]-1-pyrrolidinyl]-6,8- difluoro-1,4-dihydro-4-oxo-3-quinolinecarboxylic acids. New quantitative structure-activity relationships at N1 for the quinolone antibacterials” (1988).

Experiment [1] deals with Escherichia coli. Kind of experiment: Minimum inhibitory concentration against Escherichia coli (H560). Format: functional. The procedure, abridged:
(§1)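 MICs were determined by standard microtitration against a panel of 11 bacterial strains. Aqueous stock solutions were prepared with 0.1 N sodium or potassium hydroxide.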

Experiment [2] concerns the target DNA gyrase (Escherichia coli) (UniProt P0AES6+P0AES4). The experiment can be described thus: Concentration required for 50% inhibition of gyrase. Format: protein-complex assay. The procedure, abridged:
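DNA gyrase inhibition: the drug concentration (µg/mL) giving 50% inhibition (I50) was recorded, along with the lowest concentration inducing gyrase-mediated DNA cleavage. Data come from duplicate experiments with ±50% reproducibility.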

The test system of a further experiment is Streptococcus pyogenes. The experiment can be described thus: Minimum inhibitory concentration against Streptococcus pyogenes (C203). Format: functional. The procedure, abridged: as §1
Experiment [3] has as its system Staphylococcus aureus. The experiment can be described thus: Minimum inhibitory concentration against Staphylococcus aureus (UC76). Format: functional. The procedure, abridged: as §1
A further experiment concerns Klebsiella pneumoniae. The experiment can be described thus: Minimum inhibitory concentration against Klebsiella pneumoniae (MGH-2). Format: functional. The procedure, abridged: as §1
The next experiment concerns Enterobacter. Kind of experiment: Minimum inhibitory concentration against gram-negative enterobacteriaceae. Format: functional. The procedure, abridged: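 This value is the geometric mean of microtitration MICs for the Gram-negative Enterobacteriaceae strains in the 11-organism panel. Aqueous stocks were prepared in 0.1 N sodium or potassium hydroxide.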
The next experiment concerns Pseudomonas aeruginosa. The experiment can be described thus: Minimum inhibitory concentration against Pseudomonas aeruginosa. (UI-18). Format: functional. The procedure, abridged:
as §1

The next experiment has as its system Enterobacter cloacae. Kind of experiment: Minimum inhibitory concentration against Enterobacter cloacae. (MA2446). Format: functional.
In a further experiment the test system is Providencia rettgeri. Kind of experiment: Minimum inhibitory concentration against Providencia rettgeri. (M1771). Format: functional. The procedure, abridged: as §1
The test system of experiment [4] is Escherichia coli. The experiment can be described thus: Minimum inhibitory concentration against Escherichia coli (vogel). Format: functional. The procedure, abridged: as §1
The test system of a further experiment is Streptococcus pneumoniae. The experiment can be described thus: Minimum inhibitory concentration against Streptococcus pneumoniae (SV-1). Format: functional. The procedure, abridged: as §1
In experiment [5] the test system is Staphylococcus aureus. Kind of experiment: Minimum inhibitory concentration against Staphylococcus aureus (H-228). Format: functional. The procedure, abridged:
as §1

The subject of the next experiment is Enterococcus faecalis. The experiment can be described thus: Minimum inhibitory concentration against Streptococcus faecalis (MGH-2). Format: functional. The procedure, abridged: as §1

Each structure is given as a SMILES string. In brackets after ≈: the same amount, converted by molar mass.

For `CCNCC1CCN(c2c(F)cc3c(=O)c(C(=O)O)cn(C4CCCC4)c3c2F)C1` (centres undefined), the MIC in the experiment with Escherichia coli [1] came to 0.8 mg/L (≈ 1.91 µM); against Streptococcus pyogenes, 0.4 mg/L (≈ 0.954 µM); against Staphylococcus aureus [3], 0.1 mg/L (≈ 0.238 µM); against Klebsiella pneumoniae, 3.1 mg/L (≈ 7.39 µM); with Enterobacter it was 3.6 mg/L (≈ 8.58 µM); with Pseudomonas aeruginosa, 12.5 mg/L (≈ 29.8 µM). The MIC against Enterobacter cloacae was 6.3 mg/L (≈ 15 µM); in the experiment with Providencia rettgeri, 12.5 mg/L (≈ 29.8 µM); against Escherichia coli [4], 3.1 mg/L (≈ 7.39 µM); against Streptococcus pneumoniae, 0.2 mg/L (≈ 0.477 µM); against Staphylococcus aureus [5] it was 0.4 mg/L (≈ 0.954 µM); in the experiment with Enterococcus faecalis, 0.4 mg/L (≈ 0.954 µM). Besides, the IC50 in [2] stood at 28 mg/L (≈ 66.8 µM).
For the compound `CCNCC1CCN(c2c(F)cc3c(=O)c(C(=O)O)cn(C4CC4C)c3c2F)C1` (centres undefined), the MIC in the experiment on Escherichia coli [1] was 0.8 mg/L (≈ 1.97 µM); in the experiment on Streptococcus pyogenes, 0.8 mg/L (≈ 1.97 µM); in the experiment on Staphylococcus aureus [3] it was 0.2 mg/L (≈ 0.493 µM); in the experiment with Klebsiella pneumoniae, 1.6 mg/L (≈ 3.95 µM); against Enterobacter, 1.59 mg/L (≈ 3.92 µM); against Pseudomonas aeruginosa, 6.3 mg/L (≈ 15.5 µM). In addition, the minimum inhibitory concentration (MIC) turned out to be 1.6 mg/L (≈ 3.95 µM) against Enterobacter cloacae; 6.3 mg/L (≈ 15.5 µM) against Providencia rettgeri; 0.8 mg/L (≈ 1.97 µM) in the experiment on Escherichia coli [4]; 0.8 mg/L (≈ 1.97 µM) in the experiment on Streptococcus pneumoniae; 0.8 mg/L (≈ 1.97 µM) against Staphylococcus aureus [5]; 0.4 mg/L (≈ 0.987 µM) in the experiment with Enterococcus faecalis. In [2], the half-inhibitory concentration (IC50) amounted to 13 mg/L (≈ 32.1 µM).
For the compound `CCNCC1CCN(c2c(F)cc3c(=O)c(C(=O)O)cn(OC)c3c2F)C1` (centres undefined), the minimum inhibitory concentration (MIC) against Escherichia coli [1] stood at 0.4 mg/L (≈ 1.05 µM); against Streptococcus pyogenes, 0.8 mg/L (≈ 2.1 µM); in the experiment on Staphylococcus aureus [3], 0.2 mg/L (≈ 0.524 µM); in the experiment with Klebsiella pneumoniae it was 0.2 mg/L (≈ 0.524 µM); in the experiment with Enterobacter it was 0.46 mg/L (≈ 1.21 µM); in the experiment with Pseudomonas aeruginosa, 6.3 mg/L (≈ 16.5 µM). For the same compound, the MIC stood at 0.4 mg/L (≈ 1.05 µM) with Enterobacter cloacae; 1.6 mg/L (≈ 4.2 µM) with Providencia rettgeri; 0.4 mg/L (≈ 1.05 µM) in the experiment with Escherichia coli [4]; 0.8 mg/L (≈ 2.1 µM) in the experiment on Streptococcus pneumoniae; 0.8 mg/L (≈ 2.1 µM) against Staphylococcus aureus [5]; 0.8 mg/L (≈ 2.1 µM) in the experiment on Enterococcus faecalis. Also, in experiment [2], the IC50 was determined as 27 mg/L (≈ 70.8 µM).
`CCNCC1CCN(c2c(F)cc3c(=O)c(C(=O)O)cn(-c4ccc(F)cc4)c3c2F)C1` (centres undefined): the MIC against Escherichia coli [1] amounted to 0.1 mg/L (≈ 0.224 µM); in the experiment with Streptococcus pyogenes, 0.4 mg/L (≈ 0.898 µM); in the experiment on Staphylococcus aureus [3], 0.2 mg/L (≈ 0.449 µM); with Klebsiella pneumoniae, 1.6 mg/L (≈ 3.59 µM); against Enterobacter it was 0.7 mg/L (≈ 1.57 µM); in the experiment with Pseudomonas aeruginosa it was 1.6 mg/L (≈ 3.59 µM). The minimum inhibitory concentration (MIC) in the experiment with Enterobacter cloacae worked out at 0.8 mg/L (≈ 1.8 µM); against Providencia rettgeri, 1.6 mg/L (≈ 3.59 µM); in the experiment with Escherichia coli [4], 0.8 mg/L (≈ 1.8 µM); against Streptococcus pneumoniae, 0.4 mg/L (≈ 0.898 µM); against Staphylococcus aureus [5], 0.1 mg/L (≈ 0.224 µM); in the experiment with Enterococcus faecalis, 0.2 mg/L (≈ 0.449 µM). Inhibition in [2] was half-maximal at 14 mg/L (≈ 31.4 µM) (IC50).
As for `CCNCC1CCN(c2c(F)cc3c(=O)c(C(=O)O)cn(CC4CC4)c3c2F)C1` (centres undefined), the MIC turned out to be 0.8 mg/L (≈ 1.97 µM) against Escherichia coli [1]; 0.4 mg/L (≈ 0.987 µM) against Streptococcus pyogenes; 0.1 mg/L (≈ 0.247 µM) against Staphylococcus aureus [3]; 1.6 mg/L (≈ 3.95 µM) in the experiment with Klebsiella pneumoniae; 2.09 mg/L (≈ 5.15 µM) against Enterobacter; 25 mg/L (≈ 61.7 µM) in the experiment with Pseudomonas aeruginosa. Besides, the MIC against Enterobacter cloacae worked out at 3.1 mg/L (≈ 7.65 µM); in the experiment with Providencia rettgeri it was 12.5 mg/L (≈ 30.8 µM); against Escherichia coli [4] it was 0.8 mg/L (≈ 1.97 µM); in the experiment on Streptococcus pneumoniae it was 0.8 mg/L (≈ 1.97 µM); against Staphylococcus aureus [5], 0.2 mg/L (≈ 0.493 µM); against Enterococcus faecalis it was 0.8 mg/L (≈ 1.97 µM). In [2], the IC50 was 30 mg/L (≈ 74 µM).
In the case of `CCNCC1CCN(c2c(F)cc3c(=O)c(C(=O)O)cn(-c4ccccc4)c3c2F)C1` (centres undefined), the MIC in the experiment with Escherichia coli [1] stood at 0.8 mg/L (≈ 1.87 µM); with Streptococcus pyogenes, 1.6 mg/L (≈ 3.74 µM); against Staphylococcus aureus [3], 0.2 mg/L (≈ 0.468 µM); in the experiment with Klebsiella pneumoniae, 1.6 mg/L (≈ 3.74 µM); with Enterobacter, 1.83 mg/L (≈ 4.28 µM); in the experiment on Pseudomonas aeruginosa it was 6.3 mg/L (≈ 14.7 µM). Also, the minimal inhibitory concentration (MIC) amounted to 1.6 mg/L (≈ 3.74 µM) in the experiment with Enterobacter cloacae; 6.3 mg/L (≈ 14.7 µM) against Providencia rettgeri; 1.6 mg/L (≈ 3.74 µM) against Escherichia coli [4]; 1.6 mg/L (≈ 3.74 µM) with Streptococcus pneumoniae; 0.8 mg/L (≈ 1.87 µM) in the experiment on Staphylococcus aureus [5]; 0.8 mg/L (≈ 1.87 µM) against Enterococcus faecalis. In addition, the midpoint of inhibition in [2], the IC50, lay at 29 mg/L (≈ 67.8 µM).
For the compound `CCNCC1CCN(c2c(F)cc3c(=O)c(C(=O)O)cn(CCF)c3c2F)C1` (centres undefined), the MIC against Escherichia coli [1] was found to be 0.1 mg/L (≈ 0.252 µM); with Streptococcus pyogenes it was 0.1 mg/L (≈ 0.252 µM); against Staphylococcus aureus [3], 0.1 mg/L (≈ 0.252 µM); with Klebsiella pneumoniae it was 0.4 mg/L (≈ 1.01 µM); against Enterobacter, 0.23 mg/L (≈ 0.579 µM); with Pseudomonas aeruginosa, 1.6 mg/L (≈ 4.03 µM). Also, the MIC in the experiment on Enterobacter cloacae stood at 0.2 mg/L (≈ 0.503 µM); with Providencia rettgeri it was 0.8 mg/L (≈ 2.01 µM); against Escherichia coli [4] it was 0.1 mg/L (≈ 0.252 µM); against Streptococcus pneumoniae, 0.1 mg/L (≈ 0.252 µM); in the experiment on Staphylococcus aureus [5], 0.4 mg/L (≈ 1.01 µM); against Enterococcus faecalis it was 0.2 mg/L (≈ 0.503 µM). This compound yielded an IC50 in experiment [2] of 7.5 mg/L (≈ 18.9 µM).
Consider `CCNCC1CCN(c2c(F)cc3c(=O)c(C(=O)O)cn(-c4nccs4)c3c2F)C1` (centres undefined), for which the MIC in the experiment on Escherichia coli [1] was 3.1 mg/L (≈ 7.14 µM); in the experiment with Streptococcus pyogenes it was 6.3 mg/L (≈ 14.5 µM); against Staphylococcus aureus [3], 1.6 mg/L (≈ 3.68 µM); against Klebsiella pneumoniae, 3.1 mg/L (≈ 7.14 µM); against Enterobacter it was 3.14 mg/L (≈ 7.23 µM); against Pseudomonas aeruginosa, 25 mg/L (≈ 57.5 µM). For the same compound, the MIC against Enterobacter cloacae was 1.6 mg/L (≈ 3.68 µM); in the experiment with Providencia rettgeri, 12.5 mg/L (≈ 28.8 µM); against Escherichia coli [4] it was 1.6 mg/L (≈ 3.68 µM); in the experiment on Streptococcus pneumoniae, 12.5 mg/L (≈ 28.8 µM); against Staphylococcus aureus [5], 25 mg/L (≈ 57.5 µM); against Enterococcus faecalis, 6.3 mg/L (≈ 14.5 µM). The compound further returned a 50% inhibitory concentration (IC50) in experiment [2] of 30 mg/L (≈ 69 µM).

As a reminder, the MIC is the smallest concentration in the dilution series that meets the test's criterion for growth inhibition. The IC50 is the midpoint of a concentration-inhibition curve. Low readings indicate greater potency, high ones weaker potency.
